Drawing on ChEMBL document CHEMBL1158783, “Neoflavonoids and related constituents from Nepalese propolis and their nitric oxide production inhibitory activity” (J Nat Prod, 2005), this text covers Activity and IC50 for 18 molecules.

Tested on in one series: not listed separately
As to the kind of experiment: Cytotoxicity against mouse J774.1 cells at > 50 uM by MTT assay. The format is cell-based.
Conditions: not given; call rule not given here
As for `C=CC(c1ccccc1)[C@@H]1C[C@@H](O)C=CC1=O` (stereo not given in full), the outcome was Active.

On to `C=CC(c1ccccc1)[C@H]1C[C@@H](O)C=CC1=O` (stereo not given in full), for which the outcome was Active.

A further series has as its system J774.1. As to the kind of experiment: Inhibition of LPS-induced NO production in mouse J774.1 cells after 24 hrs by Griess reagent assay. The format is functional, cell-based. To be noted: J774.1, 24 h. In outline: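 J774.1 cells grown in RPMI 1640 with penicillin G, streptomycin and 10% FCS, seeded at 1 × 10⁵ cells/well and left to adhere for 2 h at 37 °C, 5% CO₂. Fresh medium with LPS (10 µg/mL) plus compound was then added for 24 h. Supernatant nitrite was read with Griess reagent (10 min, room temperature, A550), medium-blank corrected, and compared with an LPS-only control. IC50 taken from the mean of four determinations.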
Broadly, the IC50 is the concentration needed to halve the response being measured. A low value points to greater potency. For the molecule `COc1ccc2c(c1O)O[C@@H]1c3ccc(O)cc3OC[C@H]21`, the IC50 was 3.4 µM.

In the case of `COc1ccc2c(c1)O[C@H]1c3ccc(O)c(O)c3OC[C@@H]21`, half-maximal inhibition (IC50) was put at 5.4 µM.

`C=C[C@H](C1=CC(=O)C(OC)=CC1=O)c1ccccc1`: the IC50 worked out at 10.2 µM.

As to `C=C[C@@H](c1ccccc1)c1ccc(O)c(O)c1`, it took 8.4 µM to reach half-maximal inhibition (IC50). The IC50 values of the last two molecules are within 1.5-fold of each other.

For `C=C[C@@H](c1ccccc1)[C@@H]1C[C@@H](O)[C@@H](OC)C[C@@H]1O`, inhibition was half-maximal at 100 µM (IC50).

As for `C=CC(c1ccccc1)[C@@H]1C[C@@H](O)C=CC1=O` (stereo not given in full), half-maximal inhibition (IC50) required 0.5 µM. Against the preceding molecule, the IC50 is about 200-fold lower.

In turn, `C=CC(c1ccccc1)[C@H]1C[C@@H](O)C=CC1=O` (stereo not given in full) yielded an IC50 of 0.5 µM.

`C=C[C@@H](c1ccccc1)[C@@H]1C[C@@H](O)[C@@H](OC)CC1=O` had an IC50 of 13.2 µM. This IC50 is about 26-fold higher than that of the molecule before.

On to `C=C[C@H](c1ccccc1)[C@@H]1C[C@@H](O)[C@@H](OC)CC1=O`, for which the IC50 turned out to be 9.6 µM. The IC50 values of the last two molecules are within 1.5-fold of each other.

Turning to `C=CC(c1ccccc1)[C@H]1C[C@@H](O)C[C@@H](OC)C1=O` (stereo not given in full), the midpoint of inhibition, the IC50, lay at 2.3 µM.

In turn, `C=C[C@@H](c1ccccc1)c1ccc(O)cc1O` returned an IC50 of 5.5 µM.

Molecule `COC1=CC(=O)CCC1(O)C/C=C/c1ccccc1` (stereo not given) had an IC50 of 19.2 µM. This IC50 is about 3.5-fold higher than that of the molecule before.

For the molecule `C=CC(c1ccccc1)[C@@H]1C[C@H](O)C(OC)=CC1=O` (stereo not given in full), the midpoint of inhibition, the IC50, lay at 48.5 µM.

In the case of `C=CC(c1ccccc1)[C@H]1C[C@@H](O)[C@@H](OC)CC1=O` (stereo not given in full), the IC50 came to 9.6 µM.

For the molecule `O=C(/C=C/c1ccc(O)c(O)c1)OCCc1ccccc1` [CAFFEIC ACID PHENETHYL ESTER], the IC50 amounted to 4.8 µM.

The molecule `COc1cc(O)c(C(=O)c2ccccc2)cc1O` [CEAROIN] displayed an IC50 of 15.4 µM.

`O=C(/C=C/c1ccc(O)cc1)c1ccc(O)cc1O` [ISOLIQUIRITIGENIN] yielded an IC50 of 29.3 µM.

For `C=CC(c1ccccc1)c1cc(O)c(OC)cc1O` (stereo not given) [OBTUSAQUINOL], the IC50 is 6.3 µM.
